Results as given in ChEMBL document CHEMBL1141015, “Discovery of diacylphloroglucinols as a new class of GPR40 (FFAR1) agonists” (Bioorg Med Chem Lett, 2008).
Active and inactive are the calls of the source. The calls are words filed in the database; no cut-off is given here.

Assays:
[1] = molecular target: T1, Free fatty acid receptor 1 (Homo sapiens, UniProt O14842); assay: Agonist activity at human GPR40 expressed in CHOK1 cells assessed as fold increase in calcium flux at 10 uM by fluorescence assay relative to control; assay type: functional, cell-based; settings: CHO-K1
T1 sequence (O14842 whole entry): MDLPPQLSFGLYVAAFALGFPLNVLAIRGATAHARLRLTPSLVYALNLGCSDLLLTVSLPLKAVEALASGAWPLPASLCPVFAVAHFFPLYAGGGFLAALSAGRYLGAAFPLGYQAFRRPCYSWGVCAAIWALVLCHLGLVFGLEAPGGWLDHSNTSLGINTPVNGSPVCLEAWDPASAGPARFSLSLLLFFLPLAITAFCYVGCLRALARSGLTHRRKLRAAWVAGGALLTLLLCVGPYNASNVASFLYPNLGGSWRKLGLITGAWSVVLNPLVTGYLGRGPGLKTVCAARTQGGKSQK
How it was run: (§1)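 CHO K1 cells stably transfected with hGPR40 (vector pCDN), seeded 10,000 cells/well on poly-D-lysine plates, 48 h culture; loaded 1 h with 2.5 µM Fluo-4AM in 10 mM Hepes, 2.5 mM probenecid, HBSS pH 7.5, washed thrice, 37 °C; Ca²⁺ flux read on FlexStation as fold over control; mock-transfected CHO K1 cells run in parallel for specificity.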

[2] = molecular target: T1, Free fatty acid receptor 1; assay: Agonist activity at human GPR40 expressed in CHOK1 cells assessed as effect on calcium flux at 10 uM by fluorescence assay; assay type: functional, cell-based; settings: CHO-K1; how it was run: as §1
[3] = molecular target: T1, Free fatty acid receptor 1; assay: Activity at human GPR40 expressed in CHOK1 cells assessed as inhibition of linoleic acid-induced calcium flux by fluorescence assay; assay type: functional, cell-based; settings: CHO-K1
[4] = molecular target: T1, Free fatty acid receptor 1; assay: Activation at GPR40 expressed in HEK293 cells at 100 uM by calcium mobilization-based FLIPR assay; assay type: functional, cell-based
[5] = molecular target: T1, Free fatty acid receptor 1; assay: Agonist activity at human GPR40 expressed in CHOK1 cells by fluorescence assay; assay type: functional, cell-based, CHO-K1; how it was run: as §1
[6] = molecular target: T1, Free fatty acid receptor 1; assay: Agonist activity at human GPR40 expressed in CHOK1 cells assessed as maximal response at 10 uM by fluorescence assay relative to linoleic acid; assay type: functional, cell-based; settings: CHO-K1; how it was run: as §1
HIT-T15 = assay: Induction of insulin secretion in Syrian golden hamster HIT-T15 cells at 10 uM; assay type: functional, cell-based; settings: Mesocricetus auratus
How it was run: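 HIT-T15 hamster pancreatic cells treated with 10 µM compound; insulin secretion measured, with linoleic acid as reference.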

[7] = molecular target: T1, Free fatty acid receptor 1; assay: Agonist activity at GPR40; assay type: functional
[8] = molecular target: Free fatty acid receptor 1 (Mus musculus, UniProt Q76JU9); assay: Agonist activity at mouse GPR40 expressed in HEK293 cells; assay type: functional, cell-based
Sequence of Free fatty acid receptor 1 (Mus musculus, UniProt Q76JU9) (Q76JU9 whole entry): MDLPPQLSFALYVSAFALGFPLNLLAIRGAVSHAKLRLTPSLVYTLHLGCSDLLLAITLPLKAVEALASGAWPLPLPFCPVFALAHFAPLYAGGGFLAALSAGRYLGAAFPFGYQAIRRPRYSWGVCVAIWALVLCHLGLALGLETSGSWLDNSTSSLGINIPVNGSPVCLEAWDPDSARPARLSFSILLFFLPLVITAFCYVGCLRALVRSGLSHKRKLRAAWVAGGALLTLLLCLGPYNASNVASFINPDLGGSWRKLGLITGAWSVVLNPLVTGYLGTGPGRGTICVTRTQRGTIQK

[9] = molecular target: T1, Free fatty acid receptor 1; assay: Agonist activity at GPR40 expressed in CHO cells by FLIPR assay; assay type: functional, cell-based
How it was run: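 CHO-K1 cells stably transfected with hGPR40 (pCDN vector), seeded and grown 48 h, loaded 1 h with Fluo-4AM in 10 mM Hepes/Ca²⁺/2.5 mM probenecid HBSS pH 7.5, washed thrice, held at 37 °C. FlexStation calcium flux read as fold over control. EC50 from dose–response curves; efficacy as % of maximal linoleic acid response. Mock-transfected CHO-K1 run in parallel.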

[10] = molecular target: T1, Free fatty acid receptor 1; assay: Agonist activity at GPR40 at 100 uM; assay type: functional

Row | SMILES | fold change (FC) [1] | Activity [2] | Activity [3] | also measured
1 | CCCCCCCCCCCCCCCCCC(=O)c1c(O)cc(O)c(C(=O)CCCCCCCCCCCCCCCCC)c1O | 1.19 | inactive | inactive | –
2 | CCCCOc1cc(OCCCC)c(C(=O)CC(C)C)c(O)c1C(=O)CC(C)C | 1.35 | inactive | inactive | –
3 | CC(C)CC(=O)c1c(O)c(Cc2c(O)c(C(=O)CC(C)C)c(O)c(C(=O)CC(C)C)c2O)c(O)c(C(=O)CC(C)C)c1O | 1.11 | inactive | inactive | –
4 | CCCCOc1cc(O)c(C(=O)CC(C)C)c(OCCCC)c1C(=O)CC(C)C | 1.46 | inactive | inactive | –
5 | O=C(/C=C/C(=O)c1c(O)cc(O)cc1O)c1c(O)cc(O)cc1O | 1.01 | inactive | inactive | –
6 | O=C(CCl)c1c(O)cc(O)c(C(=O)CCl)c1O | 1.21 | inactive | inactive | –
7 | O=C(O)CCCC(=O)c1c(O)cc(O)cc1O | 1 | inactive | inactive | –
8 | O=C(O)CCCCCCCNc1ncc(-c2ccccc2)c(-c2ccccc2)n1 | – | – | – | Activity [4]: 104%
9 | O=C(O)CCc1ccc2oc(Nc3cccc(Cl)c3Cl)nc2c1 | – | – | – | Activity [4]: 111%
10 | CCCCCCCC(=O)c1c(O)cc(O)c(C(=O)CCCCCCC)c1O | 1.21 | inactive | inactive | –
11 | CC(C)C(=O)c1c(O)cc(O)c(C(=O)C(C)C)c1O | 2.31 | Active | – | EC50 [5]: 8000 nM; Activity [6]: 88.7%; Activity (HIT-T15): Active
12 | CC(C)CC(=O)c1c(O)cc(O)cc1O | 1.12 | inactive | inactive | –
13 | CC#CC(CC(=O)O)c1ccc(OC2CCc3cc(-c4cccs4)ccc32)cc1 (stereo unspecified) | – | – | – | EC50 [7]: 10 nM
14 | Cc1cccc(C)c1-c1cccc(COc2ccc(Cn3oc(=O)[nH]c3=O)cc2)c1 | – | – | – | EC50 [7]: 260 nM
15 | CCCCCCCCC1SC(=O)NC1=O (stereo unspecified) | – | – | – | EC50 [8]: 7940 nM
16 | CC(C)CC(=O)c1c(O)cc(O)c(C(=O)CCCC(=O)O)c1O | 1 | inactive | inactive | –
17 | CC(C)CC(=O)c1c(O)cc(O)c(C(=O)CC(C)C)c1O | 1.89 | Active | – | EC50 [5]: 6000 nM; Activity [6]: 102%; Activity (HIT-T15): Active
18 | CCCCOc1ccc(C)cc1-c1ccc(COc2ccc3c(c2)CCC[C@H]3CC(=O)O)cc1 | – | – | – | EC50 [9]: < 100 nM
19 | O=C(O)[C@H]1[C@@H]2Oc3cc(Oc4ccc(C(F)(F)F)cc4Cl)ccc3[C@@H]21 | – | – | – | EC50 [9]: 0.1 nM
20 | Cc1cc(OCC2(C)COC2)cc(C)c1-c1cccc(COc2ccc(C3CC3C(=O)O)cc2)c1 (stereo unspecified) | – | – | – | Activity [10]: 119%
21 | CCCCc1c(O)c(C(=O)CC(C)C)c(O)c(C(=O)CC(C)C)c1O | 2.12 | Active | – | EC50 [5]: 970 nM; Activity [6]: 84.5%
22 | CCCCCCCCCCCCCCCC(=O)c1c(O)cc(O)c(C(=O)CCCCCCCCCCCCCCC)c1O | 1.02 | inactive | inactive | –
23 | CCCCC/C=C\C/C=C\CCCCCCCC(=O)O [LINOLEIC ACID] | 2.55 | Active | – | EC50 [7]: 540 nM; EC50 [5]: 540 nM
24 | CCCCOc1cc(O)c(C(=O)CC(C)C)c(O)c1C(=O)CC(C)C | 1.02 | inactive | inactive | –
25 | CC(C)CC(=O)c1c(O)cc(OCCO)c(C(=O)CC(C)C)c1O | 1.02 | inactive | inactive | –
26 | CCCCCCCCCCCC(=O)c1c(O)cc(O)c(C(=O)CCCCCCCCCCC)c1O [DIDODECANOYLPHLOROGLUCINOL] | 2.33 | Active | – | EC50 [5]: 70 nM; Activity [6]: 100%; Activity (HIT-T15): Active
27 | O=C(O)CCc1ccc(OCc2ccc(CC(CCc3ccccn3)c3nc(-c4ccccc4)cs3)cc2)cc1 (stereo unspecified) | – | – | – | EC50 [7]: 19 nM
